The source made the active and inactive calls. The rule behind the calls is not given here.
Experiments:
Rattus norvegicus [1] = experiment: Antiarthritic activity in Sprague-Dawley rat model of arthritis assessed as decrease in CFA-induced synovial hyperplasia at 40 and 80 mg/kg, ig administered daily for 28 days starting from 14 days post-immunization and measured every 3 days by H and E staining based histopathological analysis; type: functional, organism-based
In short: (§1)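 Knee joints of adjuvant-arthritic rats were taken after intragastric dosing once daily, days 14–28 post-immunization (test agent 40 or 80 mg/kg; aspirin 50 mg/kg). Sections stained with H&E were scored by microscopy for synovial hyperplasia, inflammatory cell infiltration and bone/cartilage destruction, against normal and untreated arthritic rats.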

Rattus norvegicus [2] = experiment: Antiarthritic activity in Sprague-Dawley rat model of arthritis assessed as inhibition of CFA-induced cartilage destruction at 80 mg/kg, ig administered daily for 28 days starting from 14 days post-immunization and measured every 3 days by H and E staining based histopathological analysis; type: functional, organism-based; in short: as §1
[3] = biological target: T1, Nitric oxide synthase, inducible (Mus musculus, UniProt P29477); experiment: Inhibition of iNOS in LPS-stimulated mouse RAW 264.7 cells preincubated for 1 hr followed by LPS-stimulation and measured after 6 hrs by fluorescence based assay
T1 sequence (P29477 whole entry): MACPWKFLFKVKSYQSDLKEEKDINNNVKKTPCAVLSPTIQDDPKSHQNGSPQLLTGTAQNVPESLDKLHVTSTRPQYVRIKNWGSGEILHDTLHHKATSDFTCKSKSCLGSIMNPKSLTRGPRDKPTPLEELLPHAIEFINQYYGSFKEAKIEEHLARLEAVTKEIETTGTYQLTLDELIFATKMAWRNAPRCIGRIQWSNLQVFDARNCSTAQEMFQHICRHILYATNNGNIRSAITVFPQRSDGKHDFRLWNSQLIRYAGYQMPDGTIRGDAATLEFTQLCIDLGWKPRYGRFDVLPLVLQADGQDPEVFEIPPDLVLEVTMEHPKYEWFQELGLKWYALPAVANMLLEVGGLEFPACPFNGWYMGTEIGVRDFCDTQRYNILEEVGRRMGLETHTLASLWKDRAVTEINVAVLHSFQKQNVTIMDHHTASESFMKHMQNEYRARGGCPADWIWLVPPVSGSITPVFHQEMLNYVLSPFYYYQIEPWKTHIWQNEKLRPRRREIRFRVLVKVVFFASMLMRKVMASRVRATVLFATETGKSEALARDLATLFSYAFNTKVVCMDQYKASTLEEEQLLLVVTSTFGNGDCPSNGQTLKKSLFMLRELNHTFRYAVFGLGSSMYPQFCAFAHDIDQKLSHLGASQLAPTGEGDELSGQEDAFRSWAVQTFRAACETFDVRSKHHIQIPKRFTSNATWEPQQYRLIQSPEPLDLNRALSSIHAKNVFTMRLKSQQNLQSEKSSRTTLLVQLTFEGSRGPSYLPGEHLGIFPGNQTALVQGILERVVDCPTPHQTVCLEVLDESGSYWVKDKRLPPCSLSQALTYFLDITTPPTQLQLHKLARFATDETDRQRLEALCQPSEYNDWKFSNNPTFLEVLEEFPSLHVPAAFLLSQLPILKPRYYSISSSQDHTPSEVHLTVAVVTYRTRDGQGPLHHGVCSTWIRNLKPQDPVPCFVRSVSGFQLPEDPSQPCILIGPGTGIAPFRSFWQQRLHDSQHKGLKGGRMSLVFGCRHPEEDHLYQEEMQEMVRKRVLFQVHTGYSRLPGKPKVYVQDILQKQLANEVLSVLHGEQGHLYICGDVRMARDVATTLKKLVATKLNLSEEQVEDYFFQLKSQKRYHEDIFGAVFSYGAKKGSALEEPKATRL
In short: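 Inhibition calculated relative to LPS-stimulated and unstimulated controls. IC50 obtained by regression of inhibition rates at several concentrations. Indomethacin served as positive control.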

Rattus norvegicus [4] = experiment: Antiinflammatory activity in ig dosed CFA-induced Sprague-Dawley rat model of arthritis assessed as reduction in TNF-alpha level in serum administered daily for 28 days starting from 14 days post-immunization; type: functional, organism-based
In short: (§2)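 Serum NO, TNF-α, IL-1β and IL-6 measured in adjuvant-arthritic rats given intragastric dosing once daily, days 14–28 after immunization (test agent 40 or 80 mg/kg; aspirin 50 mg/kg), compared with untreated arthritic and normal rats. n=5 per group, mean±s.d.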

Rattus norvegicus [5] = experiment: Antiinflammatory activity in ig dosed CFA-induced Sprague-Dawley rat model of arthritis assessed as reduction in IL-6 level in serum administered daily for 28 days starting from 14 days post-immunization; type: functional, organism-based; in short: as §2
Rattus norvegicus [6] = experiment: Antiinflammatory activity in ig dosed CFA-induced Sprague-Dawley rat model of arthritis assessed as reduction in NO level in serum administered daily for 28 days starting from 14 days post-immunization; type: functional, organism-based; in short: as §2
Rattus norvegicus [7] = experiment: Antiinflammatory activity in ig dosed CFA-induced Sprague-Dawley rat model of arthritis assessed as reduction in IL-1beta level in serum administered daily for 28 days starting from 14 days post-immunization; type: functional, organism-based; in short: as §2
Rattus norvegicus [8] = experiment: Antiarthritic activity in CFA-induced Sprague-Dawley rat arthritic model assessed as inhibition of hind paw swelling at 40 mg/kg, ig administered daily for 28 days starting from 14 days post-immunization and measured on day 30; type: functional, organism-based
In short: (§3)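 Rat adjuvant-induced arthritis. Test agent given intragastrically once daily from day 14 to 28 after adjuvant immunization (40 or 80 mg/kg). Aspirin 50 mg/kg intragastric was the positive control. Hind paw swelling and arthritis index measured every 3 days, with body weight tracked; day 30 also reported. n=5 per group, mean±s.d., Tukey's test.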

[9] = biological target: T2, Nitric oxide synthase, inducible (Mus musculus) (UniProt P29477); experiment: Inhibition of iNOS dimerization in LPS-induced mouse RAW264.7 cells at 1 to 4 uM preincubated for 1 hr followed by LPS-stimulation and measured after 24 hrs by immunoblot analysis; type: cell-based
T2 sequence (whole entry): T1 sequence (P29477 whole entry)

RAW264.7 [10] = experiment: Antiinflammatory activity in mouse RAW264.7 cells assessed as inhibition of LPS-induced NO production at 10 uM preincubated for 1 hr followed by LPS addition and measured after 24 hrs by Griess reagent-based assay relative to control; type: functional
In short: (§4)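 RAW 264.7 cells pretreated with compound for 1 h, then LPS 1 µg/mL for 24 h. Single-point inhibition at 10 µM. IC50 by regression of inhibition over several concentrations. At least three independent experiments.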

RAW264.7 [11] = experiment: Antiinflammatory activity in mouse RAW264.7 cells assessed as inhibition of LPS-induced NO production preincubated for 1 hr followed by LPS addition and measured after 24 hrs by Griess reagent-based assay; type: functional, cell-based; in short: as §4
RAW264.7 [12] = experiment: Inhibition of iNOS expression in LPS-induced mouse RAW264.7 cells at 1 to 4 uM preincubated for 1 hr followed by LPS-stimulation by Western blot analysis; type: functional, cell-based
In short: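 RAW 264.7 cells pretreated with the indicated compound concentrations for 1 h, then LPS 1 µg/mL for 24 h. iNOS protein assessed by Western blot on 8% SDS-PAGE, with β-actin as loading control. At least three independent experiments, each in duplicate.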

Rattus norvegicus [13] = experiment: Antiarthritic activity in Sprague-Dawley rat model of arthritis assessed as inhibition of CFA-induced inflammatory cell infiltration at 40 and 80 mg/kg, ig administered daily for 28 days starting from 14 days post-immunization and measured every 3 days by H and E staining based histopathological analysis; type: functional, organism-based; in short: as §1
[14] = biological target: T2, Nitric oxide synthase, inducible (Mus musculus); experiment: Potency index, ratio of indomethacin IC50 to compound IC50 for inhibition of iNOS in LPS-stimulated mouse RAW264.7 cells; type: cell-based
RAW264.7 [15] = experiment: Cytotoxicity against LPS-induced mouse RAW264.7 cells assessed as reduction in cell viability; type: cell-based
[16] = Toxicity in Sprague-Dawley rat model of CFA-induced arthritis assessed as reduction in body weight loss at 40 to 80 mg/kg, ig administered daily for 28 days starting from 14 days post-immunization and measured on day 30; type: organism-based; conditions: in vivo, po; in short: as §3
RAW264.7 [17] = experiment: Cytotoxicity against mouse RAW264.7 cells assessed as reduction in cell viability; type: cell-based
Rattus norvegicus [18] = experiment: Antiarthritic activity in CFA-induced Sprague-Dawley rat arthritic model assessed as inhibition of hind paw swelling at 50 mg/kg, ig administered daily for 28 days starting from 14 days post-immunization and measured on day 30; type: functional, organism-based; in short: as §3
Rattus norvegicus [19] = experiment: Antiinflammatory activity in CFA-induced Sprague-Dawley rat model of arthritis assessed as reduction in NO level in serum at 50 mg/kg, ig administered daily for 28 days starting from 14 days post-immunization; type: functional, organism-based; in short: as §2
Rattus norvegicus [20] = experiment: Antiarthritic activity in Sprague-Dawley rat model of arthritis assessed as inhibition of CFA-induced inflammatory cell infiltration at 50 mg/kg, ig administered daily for 28 days starting from 14 days post-immunization and measured every 3 days by H and E staining based histopathological analysis; type: functional, organism-based; in short: as §1
Rattus norvegicus [21] = experiment: Antiinflammatory activity in CFA-induced Sprague-Dawley rat model of arthritis assessed as reduction in TNF-alpha level in serum at 50 mg/kg, ig administered daily for 28 days starting from 14 days post-immunization; type: functional, organism-based; in short: as §2
Rattus norvegicus [22] = experiment: Antiarthritic activity in Sprague-Dawley rat model of arthritis assessed as inhibition of CFA-induced cartilage destruction at 50 mg/kg, ig administered daily for 28 days starting from 14 days post-immunization and measured every 3 days by H and E staining based histopathological analysis; type: functional, organism-based; in short: as §1
Rattus norvegicus [23] = experiment: Antiinflammatory activity in CFA-induced Sprague-Dawley rat model of arthritis assessed as reduction in IL-6 level in serum at 50 mg/kg, ig administered daily for 28 days starting from 14 days post-immunization; type: functional, organism-based; in short: as §2
Rattus norvegicus [24] = experiment: Antiarthritic activity in Sprague-Dawley rat model of arthritis assessed as effect on CFA-induced synovial hyperplasia at 50 mg/kg, ig administered daily for 28 days starting from 14 days post-immunization and measured every 3 days by H and E staining based histopathological analysis; type: functional, organism-based; in short: as §1
Rattus norvegicus [25] = experiment: Antiinflammatory activity in CFA-induced Sprague-Dawley rat model of arthritis assessed as reduction in IL-1beta level in serum at 50 mg/kg, ig administered daily for 28 days starting from 14 days post-immunization; type: functional, organism-based; in short: as §2
[26] = Mus musculus, RAW264.7, read-out: IC50

| Compound | IC50 ([3]; read-out: IC50) [µM] | IC50 (RAW264.7 [11]; [26]) [µM] | inhibition at 10 µM (RAW264.7 [10]) [%] | IC50 (RAW264.7 [15]) [µM] | IC50 (RAW264.7 [17]) [µM] | other results |
| --- | --- | --- | --- | --- | --- | --- |
| COc1ccc2c(c1)c(CC(=O)O)c(C)n2C(=O)c1ccc(Cl)cc1 [INDOMETHACIN] | 24.9 |  | 59.2 | > 50 | > 50 |  |
| CC(=O)Oc1ccccc1C(=O)O |  |  |  |  |  | Activity (Rattus norvegicus [18]): Active; Activity (Rattus norvegicus [19]): Active; Activity (Rattus norvegicus [20]): Active; Activity (Rattus norvegicus [21]): Active; Activity (Rattus norvegicus [22]): Active; Activity (Rattus norvegicus [23]): Active; Activity (Rattus norvegicus [24]): Active; Activity (Rattus norvegicus [25]): Active |
| CCCc1nn(C)c2c(Nc3ccccc3)nc(/C=C/c3ccccc3)nc12 |  |  | 4.9 | > 50 | > 50 | IC50 [3]: Not Active; IC50 (RAW264.7 [11]; raw264.7): Not Active |
| CCCc1nn(C)c2c(NC(C)C)nc(/C=C/c3ccccc3)nc12 | 8.46 | 12.2 | 53.9 | > 50 | > 50 |  |
| CCCc1nn(C)c2c(NC(C)C)nc(-c3cc(OC)c(OC)c(OC)c3)nc12 | 7.26 | 10.8 | 51.9 | > 50 | > 50 |  |
| CCCc1nn(C)c2c(NCC(C)C)nc(/C=C/c3ccccc3)nc12 | 5.31 | 22.1 | 33.3 | > 50 | > 50 |  |
| CCCc1nn(C)c2c(N3CCCC3)nc(-c3cc(OC)c(OC)c(OC)c3)nc12 |  |  | 3.1 | > 50 | > 50 | IC50 [3]: Not Active; IC50 (RAW264.7 [11]; raw264.7): Not Active |
| CCCc1nn(C)c2c(Nc3ccc(C(=O)O)cc3)nc(-c3cc(OC)c(OC)c(OC)c3)nc12 | 10.2 | 15.8 | 44.9 | > 50 | > 50 |  |

More lines, in order of falling IC50 ([3]; read-out: IC50), values ahead:

| IC50 ([3]; read-out: IC50) [µM] | IC50 (RAW264.7 [11]; [26]) [µM] | Compound | inhibition at 10 µM (RAW264.7 [10]) [%] | IC50 (RAW264.7 [15]) [µM] | IC50 (RAW264.7 [17]) [µM] | other results |
| --- | --- | --- | --- | --- | --- | --- |
| 5.23 | 13.7 | CCCc1nn(C)c2c(N3CCC(O)CC3)nc(/C=C/c3cc(OC)c(OC)c(OC)c3)nc12 | 45.3 | > 50 | > 50 |  |
| 4.25 | 9.26 | CCCc1nn(C)c2c(NCc3ccc(Cl)cc3)nc(/C=C/c3ccco3)nc12 | 56.4 | > 50 | > 50 |  |
| 2.6 | 6.04 | CCCc1nn(C)c2c(NCCc3ccc(Cl)cc3)nc(/C=C/c3ccco3)nc12 | 79.2 | > 50 | > 50 |  |
| 1.12 | 3.17 | CCCc1nn(C)c2c(NC(C)C)nc(/C=C/c3cc(OC)c(OC)c(OC)c3)nc12 | 90.4 | > 50 | > 50 | Activity (Rattus norvegicus [1]): Active; Activity (Rattus norvegicus [2]): Active; Activity (Rattus norvegicus [4]): Dose-dependent effect; Activity (Rattus norvegicus [5]): Dose-dependent effect; Activity (Rattus norvegicus [6]): Dose-dependent effect; Activity (Rattus norvegicus [7]): Dose-dependent effect; inhibition (Rattus norvegicus [8]): Active; inhibition [9]: Active; inhibition (RAW264.7 [12]): inactive; Activity (Rattus norvegicus [13]): Active; Ratio IC50 [14]: 22; Activity [16]: Non-Toxic |

From ChEMBL document CHEMBL4354797, “Novel Pyrazolo[4,3- d]pyrimidine as Potent and Orally Active Inducible Nitric Oxide Synthase (iNOS) Dimerization Inhibitor with Efficacy in Rheumatoid Arthritis Mouse Model” (J Med Chem, 2019)
